# Measured values: publication PMC3743164 (Chemmedchem, 2013)
# What was measured:
# HepG2 cells = experiment: HepG2 cytotoxicity assay; format: cell-based; settings: Homo sapiens, HepG2, 48 h, read-out: Ctox.: IC50 HepG2
# Procedure, shortened: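 HepG2 cells were harvested while actively growing, with monolayers kept ≤50 % confluent, in Eagle's MEM with 10 % FBS, 1 % NEAA and 1 % penicillin/streptomycin. They were seeded at about 3000 cells per well (1.2×10^5 cells mL−1) onto predispensed test compound. Plates were incubated 48 h at 37 °C, 80 % humidity and 5 % CO2, equilibrated 30 min at room temperature, then developed with CellTiter-Glo for 10 min before luminescence reading.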
# M. tuberculosis H37Rv = M. tuberculosis H37Rv inhibition assay; format: cell-based; settings: Mycobacterium tuberculosis, read-out: MIC H37Rv
SMILES,IC50 (HepG2 cells),MIC (M. tuberculosis H37Rv)
CO[C@H]1/C=C/O[C@@]2(C)Oc3c(C)c(O)c4c(O)c(c(/C=N/N5CCN(C)CC5)c(O)c4c3C2=O)NC(=O)/C(C)=C\C=C\[C@H](C)[C@H](O)[C@@H](C)[C@@H](O)[C@@H](C)[C@H](OC(C)=O)[C@@H]1C [Rifampicin],> 256 µM,0.02 µM
NNC(=O)c1ccncc1 [Isoniazid],207 µM,1.8 µM
